According to ChEMBL document CHEMBL1671716, “Antimicrobial susceptibility patterns for recent clinical isolates of anaerobic bacteria in South Korea” (2010):
Values after ≈ are worked out from the molar mass of the structure shown.

Columns and labels:
Parvimonas micra = assay: Antimicrobial activity against Peptostreptococcus micros after 48 hrs by agar dilution method; format: functional
Method in brief: (§1)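 CLSI agar dilution (M11-A7); inoculum 10^5 CFU applied by replicator; plates incubated anaerobically 48 h at 37°C. For piperacillin-tazobactam, tazobactam held constant at 4 μg/ml.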

[1] = system: Bifidobacterium adolescentis; assay: Antimicrobial activity against Bifidobacterium adolescentis assessed as percent susceptible isolates after 48 hrs by agar dilution method; format: functional
[2] = system: Bacteroides thetaiotaomicron; assay: Antimicrobial activity against Bacteroides thetaiotaomicron after 48 hrs by agar dilution method; format: functional
Method in brief: (§2)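 MICs on clinical anaerobe isolates by the CLSI agar dilution method. Inoculum of 10^5 CFU applied with a Steers replicator. Plates incubated 48 h at 37°C in an anaerobic chamber.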

Schaalia meyeri [3] = assay: Antimicrobial activity against Actinomyces meyeri assessed as percent susceptible isolates after 48 hrs by agar dilution method; format: functional
[4] = system: Bacteroides thetaiotaomicron; assay: Antimicrobial activity against Bacteroides thetaiotaomicron assessed as percent susceptible isolates after 48 hrs by agar dilution method; format: functional
Phocaeicola vulgatus = assay: Antimicrobial activity against Bacteroides vulgatus after 48 hrs by agar dilution method; format: functional; method in brief: as §2
Clostridium perfringens = assay: Antimicrobial activity against Clostridium perfringens after 48 hrs by agar dilution method; format: functional
[5] = system: Peptoniphilus asaccharolyticus; assay: Antimicrobial activity against Peptoniphilus asaccharolyticus after 48 hrs by agar dilution method; format: functional; method in brief: as §1
Actinomyces naeslundii [6] = assay: Antimicrobial activity against Actinomyces naeslundii assessed as percent resistant isolates after 48 hrs by agar dilution method; format: functional
Method in brief: (§3)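 CLSI agar dilution on recent Korean clinical anaerobe isolates. Inoculum 10^5 CFU per spot by replicator. Plates incubated in an anaerobic chamber at 37°C for 48 h. For piperacillin plus tazobactam, tazobactam was held constant at 4 μg/ml. Resistance and susceptibility rates derived from MICs.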

Bifidobacterium sp. = assay: Antimicrobial activity against Bifidobacterium sp. assessed as percent susceptible isolates after 48 hrs by agar dilution method; format: functional; method in brief: as §1
Prevotella intermedia [7] = assay: Antimicrobial activity against Prevotella intermedia assessed as percent susceptible isolates after 48 hrs by agar dilution method; format: functional; method in brief: as §1
[8] = system: Parabacteroides distasonis; assay: Antimicrobial activity against Bacteroides distasonis assessed as percent resistant isolates after 48 hrs by agar dilution method; format: functional; method in brief: as §3
[9] = system: Bacteroides thetaiotaomicron; assay: Antimicrobial activity against Bacteroides thetaiotaomicron assessed as percent resistant isolates after 48 hrs by agar dilution method; format: functional; method in brief: as §3
Actinomyces naeslundii [10] = assay: Antimicrobial activity against Actinomyces naeslundii assessed as percent susceptible isolates after 48 hrs by agar dilution method; format: functional
Hoylesella oralis [11] = assay: Antimicrobial activity against Prevotella oralis after 48 hrs by agar dilution method; format: functional; method in brief: as §1
Bacteroides caccae = assay: Antimicrobial activity against Bacteroides caccae after 48 hrs by agar dilution method; format: functional; method in brief: as §2
Prevotella bivia [12] = assay: Antimicrobial activity against Prevotella bivia assessed as percent susceptible isolates after 48 hrs by agar dilution method; format: functional; method in brief: as §1
Prevotella buccae [13] = assay: Antimicrobial activity against Prevotella buccae after 48 hrs by agar dilution method; format: functional; details: Segatella buccae; method in brief: as §1
Prevotella bivia [14] = assay: Antimicrobial activity against Prevotella bivia after 48 hrs by agar dilution method; format: functional; method in brief: as §1
Hoylesella oralis [15] = assay: Antimicrobial activity against Prevotella oralis assessed as percent resistant isolates after 48 hrs by agar dilution method; format: functional; method in brief: as §3
Prevotella buccae [16] = assay: Antimicrobial activity against Prevotella buccae assessed as percent resistant isolates after 48 hrs by agar dilution method; format: functional, Segatella buccae; method in brief: as §3
Prevotella intermedia [17] = assay: Antimicrobial activity against Prevotella intermedia assessed as percent resistant isolates after 48 hrs by agar dilution method; format: functional; method in brief: as §3
Fusobacterium varium = assay: Antimicrobial activity against Fusobacterium varium after 48 hrs by agar dilution method; format: functional; method in brief: as §1
Eggerthella lenta = assay: Antimicrobial activity against Eubacterium lentum after 48 hrs by agar dilution method; format: functional; method in brief: as §1
Schaalia odontolytica = assay: Antimicrobial activity against Actinomyces odontolyticus after 48 hrs by agar dilution method; format: functional; method in brief: as §2
Schaalia meyeri [18] = assay: Antimicrobial activity against Actinomyces meyeri assessed as percent resistant isolates after 48 hrs by agar dilution method; format: functional; method in brief: as §3
Actinomyces israelii = assay: Antimicrobial activity against Actinomyces israelii assessed as percent resistant isolates after 48 hrs by agar dilution method; format: functional; method in brief: as §3
[19] = system: Parabacteroides distasonis; assay: Antimicrobial activity against Bacteroides distasonis assessed as percent susceptible isolates after 48 hrs by agar dilution method; format: functional
Finegoldia magna = assay: Antimicrobial activity against Finegoldia magna assessed as percent susceptible isolates after 48 hrs by agar dilution method; format: functional; method in brief: as §1

## C[C@@H](O)[C@H]1C(=O)N2C(C(=O)O)=C(S[C@@H]3CN[C@H](C(=O)N(C)C)C3)[C@H](C)[C@H]12 [MEROPENEM]
Parvimonas micra
  MIC: 0.01 µg/mL (≈ 0.0261 µM)
  MIC50: 0.25 µg/mL (≈ 0.652 µM)
  MIC90: 4 µg/mL (≈ 10.4 µM)
[1]
  Activity: 92%
[2]
  MIC50: 0.25 µg/mL (≈ 0.652 µM)
  MIC90: 2 µg/mL (≈ 5.22 µM)
Schaalia meyeri [3]
  Activity: 92%
[4]
  Activity: 98%
Phocaeicola vulgatus
  MIC50: 0.25 µg/mL (≈ 0.652 µM)
  MIC90: 2 µg/mL (≈ 5.22 µM)
Clostridium perfringens
  MIC50: 0.015 µg/mL (≈ 0.0391 µM)
  MIC90: 0.015 µg/mL (≈ 0.0391 µM)
[5]
  MIC50: ≤ 0.008 µg/mL
  MIC90: 0.03 µg/mL (≈ 0.0782 µM)
Actinomyces naeslundii [6]
  Activity: 8%
Bifidobacterium sp.
  Activity: 92%
Prevotella intermedia [7]
  Activity: 100%
[8]
  Activity: 0%
[9]
  Activity: 0%
Actinomyces naeslundii [10]
  Activity: 92%
Hoylesella oralis [11]
  MIC50: 0.125 µg/mL (≈ 0.326 µM)
  MIC90: 0.5 µg/mL (≈ 1.3 µM)
Bacteroides caccae
  MIC50: 0.25 µg/mL (≈ 0.652 µM)
  MIC90: 2 µg/mL (≈ 5.22 µM)
Prevotella bivia [12]
  Activity: 100%
Prevotella buccae [13]
  MIC50: 0.125 µg/mL (≈ 0.326 µM)
  MIC90: 0.5 µg/mL (≈ 1.3 µM)
Prevotella bivia [14]
  MIC50: 0.125 µg/mL (≈ 0.326 µM)
  MIC90: 0.5 µg/mL (≈ 1.3 µM)
Hoylesella oralis [15]
  Activity: 0%
Prevotella buccae [16]
  Activity: 0%
Prevotella intermedia [17]
  Activity: 0%
Fusobacterium varium
  MIC: 0.008 µg/mL (≈ 0.0209 µM)
Eggerthella lenta
  MIC50: 0.125 µg/mL (≈ 0.326 µM)
  MIC90: 2 µg/mL (≈ 5.22 µM)
Schaalia odontolytica
  MIC50: 0.125 µg/mL (≈ 0.326 µM)
  MIC90: 2 µg/mL (≈ 5.22 µM)
Schaalia meyeri [18]
  Activity: 8%
Actinomyces israelii
  Activity: 8%
[19]
  Activity: 98%
Finegoldia magna
  Activity: 100%

## COc1c(N2C[C@@H]3CCCN[C@@H]3C2)c(F)cc2c(=O)c(C(=O)O)cn(C3CC3)c12 [MOXIFLOXACIN]
Parvimonas micra
  MIC50: 0.125 µg/mL (≈ 0.311 µM)
  MIC90: 0.25 µg/mL (≈ 0.623 µM)
[1]
  Activity: 92%
Schaalia meyeri [3]
  Activity: 92%
[4]
  Activity: 72%
Phocaeicola vulgatus
  MIC50: 2 µg/mL (≈ 4.98 µM)
  MIC90: 16 µg/mL (≈ 39.9 µM)
[5]
  MIC50: 0.25 µg/mL (≈ 0.623 µM)
  MIC90: 2 µg/mL (≈ 4.98 µM)
Actinomyces naeslundii [6]
  Activity: 0%
Bifidobacterium sp.
  Activity: 92%
Prevotella intermedia [7]
  Activity: 100%
[8]
  Activity: 18%
[9]
  Activity: 18%
Actinomyces naeslundii [10]
  Activity: 92%
Hoylesella oralis [11]
  MIC50: 2 µg/mL (≈ 4.98 µM)
  MIC90: 8 µg/mL (≈ 19.9 µM)
Bacteroides caccae
  MIC50: 2 µg/mL (≈ 4.98 µM)
  MIC90: 16 µg/mL (≈ 39.9 µM)
Prevotella bivia [12]
  Activity: 56%
Hoylesella oralis [15]
  Activity: 11%
Prevotella buccae [16]
  Activity: 11%
Prevotella intermedia [17]
  Activity: 0%
Eggerthella lenta
  MIC50: 1 µg/mL (≈ 2.49 µM)
  MIC90: 2 µg/mL (≈ 4.98 µM)
Schaalia odontolytica
  MIC50: 1 µg/mL (≈ 2.49 µM)
  MIC90: 2 µg/mL (≈ 4.98 µM)
Schaalia meyeri [18]
  Activity: 0%
Actinomyces israelii
  Activity: 0%
[19]
  Activity: 72%
Finegoldia magna
  Activity: 60%

## Cc1ncc([N+](=O)[O-])n1CCO [METRONIDAZOLE]
Parvimonas micra
  MIC50: 0.5 µg/mL (≈ 2.92 µM)
  MIC90: 1 µg/mL (≈ 5.84 µM)
[1]
  Activity: 46%
[2]
  MIC50: 2 µg/mL (≈ 11.7 µM)
  MIC90: 2 µg/mL (≈ 11.7 µM)
Schaalia meyeri [3]
  Activity: 46%
[4]
  Activity: 100%
Phocaeicola vulgatus
  MIC50: 2 µg/mL (≈ 11.7 µM)
  MIC90: 2 µg/mL (≈ 11.7 µM)
Clostridium perfringens
  MIC: 0.02 µg/mL (≈ 0.117 µM)
  MIC50: 0.03 µg/mL (≈ 0.175 µM)
  MIC90: 0.06 µg/mL (≈ 0.351 µM)
[5]
  MIC50: 1 µg/mL (≈ 5.84 µM)
  MIC90: 1 µg/mL (≈ 5.84 µM)
Bifidobacterium sp.
  Activity: 46%
Prevotella intermedia [7]
  Activity: 100%
[8]
  Activity: 0%
[9]
  Activity: 0%
Actinomyces naeslundii [10]
  Activity: 46%
Hoylesella oralis [11]
  MIC50: 4 µg/mL (≈ 23.4 µM)
  MIC90: 8 µg/mL (≈ 46.7 µM)
Bacteroides caccae
  MIC50: 2 µg/mL (≈ 11.7 µM)
  MIC90: 2 µg/mL (≈ 11.7 µM)
Prevotella bivia [12]
  Activity: 100%
Prevotella buccae [13]
  MIC50: 4 µg/mL (≈ 23.4 µM)
  MIC90: 8 µg/mL (≈ 46.7 µM)
Prevotella bivia [14]
  MIC50: 4 µg/mL (≈ 23.4 µM)
  MIC90: 8 µg/mL (≈ 46.7 µM)
Hoylesella oralis [15]
  Activity: 0%
Prevotella buccae [16]
  Activity: 0%
Prevotella intermedia [17]
  Activity: 0%
Fusobacterium varium
  MIC: 0.13 µg/mL (≈ 0.76 µM)
Eggerthella lenta
  MIC50: 16 µg/mL (≈ 93.5 µM)
  MIC90: > 128 µg/mL
Schaalia odontolytica
  MIC50: 16 µg/mL (≈ 93.5 µM)
  MIC90: > 128 µg/mL
[19]
  Activity: 100%
Finegoldia magna
  Activity: 100%

## CCC[C@@H]1C[C@@H](C(=O)N[C@@H]([C@H]2O[C@H](SC)[C@H](O)[C@@H](O)[C@H]2O)[C@H](C)Cl)N(C)C1 [CLINDAMYCIN]
Parvimonas micra
  MIC50: 0.125 µg/mL (≈ 0.294 µM)
  MIC90: 64 µg/mL (≈ 151 µM)
[1]
  Activity: 85%
[2]
  MIC50: > 128 µg/mL
  MIC90: > 128 µg/mL
Schaalia meyeri [3]
  Activity: 85%
[4]
  Activity: 16%
Phocaeicola vulgatus
  MIC50: > 128 µg/mL
  MIC90: > 128 µg/mL
Clostridium perfringens
  MIC50: 2 µg/mL (≈ 4.71 µM)
  MIC90: 4 µg/mL (≈ 9.41 µM)
[5]
  MIC50: 0.125 µg/mL (≈ 0.294 µM)
  MIC90: 32 µg/mL (≈ 75.3 µM)
Actinomyces naeslundii [6]
  Activity: 15%
Bifidobacterium sp.
  Activity: 85%
Prevotella intermedia [7]
  Activity: 100%
[8]
  Activity: 68%
[9]
  Activity: 68%
Actinomyces naeslundii [10]
  Activity: 85%
Hoylesella oralis [11]
  MIC50: ≤ 0.06 µg/mL
  MIC90: 128 µg/mL (≈ 301 µM)
Bacteroides caccae
  MIC50: > 128 µg/mL
  MIC90: > 128 µg/mL
Prevotella bivia [12]
  Activity: 50%
Prevotella buccae [13]
  MIC50: ≤ 0.06 µg/mL
  MIC90: 128 µg/mL (≈ 301 µM)
Prevotella bivia [14]
  MIC50: ≤ 0.06 µg/mL
  MIC90: 128 µg/mL (≈ 301 µM)
Prevotella intermedia [17]
  Activity: 0%
Fusobacterium varium
  MIC: 0.06 µg/mL (≈ 0.141 µM)
Eggerthella lenta
  MIC: 0.06 µg/mL (≈ 0.141 µM)
  MIC50: 0.06 µg/mL (≈ 0.141 µM)
  MIC90: > 128 µg/mL
Schaalia odontolytica
  MIC: 0.06 µg/mL (≈ 0.141 µM)
  MIC50: 0.06 µg/mL (≈ 0.141 µM)
  MIC90: > 128 µg/mL
Schaalia meyeri [18]
  Activity: 15%
Actinomyces israelii
  Activity: 15%
[19]
  Activity: 16%
Finegoldia magna
  Activity: 73%
